In ChEMBL document CHEMBL1125577, “Determination of dissociation constants of high affinity (pM) human renin inhibitors: application to analogues of ditekiren (U-71,038)” (J Med Chem, 1991):
Numbered stars: 1 amine (or outer) side, 2 acyl side, 3 side chain; on linkers, the order of the positions; unused ones are H or OH. Square brackets hold non-standard residues; d marks the D form. Peptide text beside a SMILES is read from it. * marks the point of attachment. ξ: configuration not given here. X1 = CC(C)C[C@H](N[*:1])[C@@H](O)C[C@H](C(=O)[*:2])C(C)C; X2 = OC[C@H]1O[C@@H](O)[C@H](N*)[C@H](O)[C@@H]1O; NH(2-picolyl-N-oxide) = [O-][n+]1ccccc1CN*; NMeH = CN[C@@H](Cc1c[nH]cn1)C(=O)O; NHCH2(2-pyridyl) = c1ccc(CN*)nc1; Ile(3ξ) = CCC(C)[C@H](N)C(=O)O; NHC(CH2OH)3 = OCC(CO)(CO)N*; Boc = CC(C)(C)OC(=O)*; CO = O=C([*:1])[*:2]

Key:
[1] = The dissociation constant determined by fluorescence displacement assay
How it was run: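 Unlabeled inhibitor (6.6 and 13 nM) then added for 2.5 h more, with fluorescence read before and after each addition. Kd fitted from predicted binding curves or numerical solution, as the mean of three duplicate determinations.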

Renin [2] = biological target: T1, Renin (Homo sapiens, UniProt P00797); assay: In vitro inhibition of human renin by radio-immuno assay of angiotensin I (ANG I)
T1 sequence (P00797 whole entry): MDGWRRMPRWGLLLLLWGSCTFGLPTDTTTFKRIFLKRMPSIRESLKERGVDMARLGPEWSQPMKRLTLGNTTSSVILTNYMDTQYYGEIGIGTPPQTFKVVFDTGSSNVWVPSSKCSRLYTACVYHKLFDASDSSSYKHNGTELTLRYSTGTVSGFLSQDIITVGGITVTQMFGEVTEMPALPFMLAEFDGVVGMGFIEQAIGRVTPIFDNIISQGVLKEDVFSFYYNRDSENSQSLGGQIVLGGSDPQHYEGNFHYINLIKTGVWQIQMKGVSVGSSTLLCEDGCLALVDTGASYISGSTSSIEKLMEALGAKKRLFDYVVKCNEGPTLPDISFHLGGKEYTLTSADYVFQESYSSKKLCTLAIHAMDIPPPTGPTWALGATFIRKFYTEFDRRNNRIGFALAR

Renin [3] = biological target: T1, Renin; assay: In vitro inhibition constants using recombinant human renin assay

Row | SMILES | Kd [1] [nM] | IC50 (Renin [2]) [nM] | Ki (Renin [3]) [nM]
1 | CC[C@H](C)[C@H](NC(=O)[C@@H](C[C@H](O)[C@H](CC(C)C)NC(=O)[C@H](Cc1c[nH]cn1)N(C)C(=O)[C@H](Cc1ccccc1)NC(=O)[C@@H]1CCCN1C(=O)OC(C)(C)C)C(C)C)C(=O)NCc1ccccn1 [DITEKIREN] | 0.04 | 0.26 | 0.04
2 | CC[C@H](C)[C@H](NC(=O)[C@@H](C[C@H](O)[C@H](CC(C)C)NC(=O)[C@H](Cc1cnc[nH]1)N(C)C(=O)[C@H](Cc1ccccc1)NC(=O)[C@@H]1CCCN1C(=O)OC(C)(C)C)C(C)C)C(=O)NCc1cccc[n+]1[O-] (Boc-PF[NMeH][X1]I-{NH(2-picolyl-N-oxide)}) | – | 0.33 | –
3 | CC[C@H](C)[C@H](NC(=O)[C@@H](C[C@H](O)[C@H](CC(C)C)NC(=O)[C@H](Cc1c[nH]cn1)N(C)C(=O)[C@H](Cc1ccccc1)NC(=O)[C@@H]1CCCN1C(=O)OC(C)(C)C)C(C)C)C(=O)NCc1cccc[n+]1[O-] (Boc-PF[NMeH][X1]I-{NH(2-picolyl-N-oxide)}) | 0.131 | – | –
4 | CC[C@H](C)[C@H](NC(=O)[C@@H](C[C@H](O)[C@H](CC(C)C)NC(=O)[C@H](Cc1c[nH]cn1)N(C)C(=O)[C@H](Cc1ccccc1)NC(=O)[C@@H]1CCCN1C(=O)OC(C)(C)C)C(C)C)C(=O)NC(CO)(CO)CO (Boc-PF[NMeH][X1]I-{NHC(CH2OH)3}) | 0.044 | 0.26 | –
5 | CCC(C)[C@H](NC(=O)[C@@H](C[C@H](O)[C@H](CC(C)C)NC(=O)[C@H](Cc1cnc[nH]1)N(C)C(=O)[C@H](Cc1ccccc1)NC(=O)[C@@H]1CCCN1C(=O)NC(CO)(CO)CO)C(C)C)C(=O)NCc1cccc[n+]1[O-] (some centres not stated) ({NHC(CH2OH)3-CO}-PF[NMeH][X1][Ile(3ξ)]-{NH(2-picolyl-N-oxide)}) | – | 0.58 | 0.051
6 | CC[C@H](C)[C@H](NC(=O)[C@@H](C[C@H](O)[C@H](CC(C)C)NC(=O)[C@H](Cc1c[nH]cn1)NC(=O)[C@@H](Cc1ccccc1)NS(=O)(=O)c1cccc2c(N(C)C)cccc12)C(C)C)C(=O)NCc1ccccn1 | 0.066 | 0.24 | 0.043
7 | CCC(C)[C@H](NC(=O)[C@@H](C[C@H](O)[C@H](CC(C)C)NC(=O)[C@H](Cc1c[nH]cn1)N(C)C(=O)[C@H](Cc1ccccc1)NC(=O)[C@@H]1CCCN1C(=O)NC(CO)(CO)CO)C(C)C)C(=O)NCc1cccc[n+]1[O-] (some centres not stated) ({NHC(CH2OH)3-CO}-PF[NMeH][X1][Ile(3ξ)]-{NH(2-picolyl-N-oxide)}) | 0.033 | – | –
8 | CC[C@H](C)[C@H](NC(=O)[C@@H](C[C@H](O)[C@H](CC(C)C)NC(=O)[C@H](Cc1c[nH]cn1)N(C)C(=O)[C@H](Cc1ccccc1)NC(=O)[C@@H]1CCCN1C(=O)N[C@@H]1[C@H](O)[C@H](O)[C@@H](CO)O[C@H]1O)C(C)C)C(=O)NCc1cccc[n+]1[O-] ({X2-CO}-PF[NMeH][X1]I-{NH(2-picolyl-N-oxide)}) | 0.434 | 1.1 | –
9 | CC[C@H](C)[C@H](NC(=O)[C@@H](C[C@H](O)[C@H](CC(C)C)NC(=O)[C@H](Cc1cnc[nH]1)N(C)C(=O)[C@H](Cc1ccccc1)NC(=O)[C@@H]1CCCN1C(=O)NC(CO)(CO)CO)C(C)C)C(=O)NCc1ccccn1 ({NHC(CH2OH)3-CO}-PF[NMeH][X1]I-{NHCH2(2-pyridyl)}) | – | 0.33 | –
10 | CC[C@H](C)[C@H](NC(=O)[C@@H](C[C@H](O)[C@H](CC(C)C)NC(=O)[C@H](Cc1c[nH]cn1)N(C)C(=O)[C@H](Cc1ccccc1)NC(=O)[C@@H]1CCCN1C(=O)NC(CO)(CO)CO)C(C)C)C(=O)NCc1ccccn1 ({NHC(CH2OH)3-CO}-PF[NMeH][X1]I-{NHCH2(2-pyridyl)}) | 0.111 | – | –
